High-throughput results from PubChem BioAssay.
PfM18AAP inh-1 = PfM18AAP inhibitors, malaria aminopeptidase, primary screen, biochemical, QFRET, recombinant enzyme | M18 aspartyl aminopeptidase (Plasmodium falciparum 3D7) | H-Glu-NHMec fluorogenic cleavage | inhibition, % at 7.35 µM | 1.2% of 290,000 active | AID 1822, 2009;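 active = inhibition above the campaign mean inhibition over all tested compounds plus 3 SD, cut at about 28% in these data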;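 note: 0% = plate median of test compound wells and 100% = 2 mM ZnCl2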
GAA850 FXN act = FXN promoter activators, primary screen, cell-based, luciferase luminescence, HEK293 lucGAA850; HEK293 lucGAA850 FXN promoter luciferase reporter, 24 h; percent of 10 µM SAHA response; activation, % at 6 µM; 0.56% of 360,000 active;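 active = activation above the average of all compounds screened plus 3 SD, cutoff fixed separately per campaign, cut at about 7.5% in these data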;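 note: 0% = DMSO wells and 100% = 10 µM SAHA wells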
SENP1 FRET inh = human SENP1 catalytic domain inhibitors, primary screen, biochemical, FRET, uHTS. Sentrin-specific protease 1 (Homo sapiens), Q9P0U3. recombinant SENP1 catalytic domain, CyPet-SUMO1-YPet FRET cleavage. inhibition, % at 10 µM. 0.21% of 360,000 active;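 active = inhibition at least 30% at 10 µM, raw YFP signal under a set limit, fluorescence ratio 0.5 to 1.5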;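 note: 0% = enzyme with DMSO and 100% = no enzyme wells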
Target sequence (Q9P0U3 419-644 limits assumed): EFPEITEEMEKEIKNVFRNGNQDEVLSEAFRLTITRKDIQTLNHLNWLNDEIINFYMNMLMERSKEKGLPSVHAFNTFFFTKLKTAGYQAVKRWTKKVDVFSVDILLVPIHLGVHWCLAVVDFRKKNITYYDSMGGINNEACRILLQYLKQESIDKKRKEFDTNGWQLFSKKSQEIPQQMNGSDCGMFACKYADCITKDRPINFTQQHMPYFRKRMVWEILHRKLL
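Assay system – human recombinant His6-tagged SENP1 catalytic domain enzyme · Input – SENP1 enzyme, 20 pM final · Buffer or medium – Tris pH 8 buffer plus EDTA, NaCl, BME, BSA, NP40, catalase · Schedule – 50 min reaction at room temperature · Technique – FRET read of cyan and yellow fluorescence · Control set – no-enzyme wells low, DMSO-plus-enzyme wells high control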
AHR activator = AHR activators, primary screen, cell-based, luminescence, luciferase reporter, human | AHR-responsive luciferase reporter cells | 2.5% of 320,000 active | AID 2796, 2010 | activation, % at 5 µM | Aryl hydrocarbon receptor (Homo sapiens), P35869; in the data active = activation above about 47%;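 note: 0% = vehicle wells and 100% = reference agonist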
HDAC3 inhib = HDAC3 deacetylase inhibitors, primary screen, biochemical, fluorescence, cell-free homogeneous; Histone deacetylase 3 (Homo sapiens), O15379; recombinant HDAC3, fluorogenic peptide/trypsin coupled; inhibition, % at 8.3 µM; 0.15% of 320,000 active; AID 2718, 2010; in the data active = inhibition above about 26%, passing the limit was not always enough
CTSL1 counter-1 = Fasciola hepatica cathepsin L1 inhibitors, primary screen, counter-screen for PFM18AAP inhibitor project, biochemical, QFRET, fluorogenic peptide substrate; recombinant F. hepatica cathepsin L1, Z-Leu-Arg-MCA fluorescence; inhibition, % at 5.96 µM; 0.49% of 300,000 active;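 active = inhibition above the mean of all tested compounds plus 3 SD, set per screening campaign, cut at about 17% in these data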;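 note: 0% = plate median of test compound wells and 100% = 1 µM Z-Phe-Ala-diazomethylketone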
PfM18AAP inh-2 = PfM18AAP inhibitors, malaria aminopeptidase, confirmation, biochemical, QFRET, recombinant enzyme, triplicate; shares compounds with PfM18AAP inh-1; inhibition, % at 7.35 µM; H-Glu-NHMec fluorogenic cleavage; 28% of 2,400 active;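 active = mean inhibition over replicate wells above the hit cutoff set for the earlier primary screen, cut at about 29% in these data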;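 note: 0% = median of test compound wells and 100% = 2 mM ZnCl2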
CTSL1 counter-2 = cathepsin L1 inhibitors, retest, confirmation, counter-screen for PFM18AAP inhibitor project, biochemical, QFRET, triplicate; shares compounds with PfM18AAP inh-1; purified cathepsin L1, Z-Leu-Arg-MCA fluorescence; inhibition, % at 5.96 µM; 2,400 tested, under 10 active; AID 2178, 2009;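 active = average inhibition across replicates above the hit cutoff set in the earlier primary screen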;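 note: 0% = median of test compound wells and 100% = Z-Phe-Ala-diazomethylketone 1 µM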
* hit, by the source's call. Rows were chosen to be rich in hits. Some 4.2% of all compounds tested hit in one or more screens of this group.

`C[n+]1ccc(CC2C(=[N+]([O-])[O-])C=Nc3ncnn32)cc1` (centres undefined) gave PfM18AAP inh-1 32*, GAA850 FXN act 0, SENP1 FRET inh -10, PfM18AAP inh-2 -10 and CTSL1 counter-2 6.
Cc1cccc(NC(=O)NNC(=O)c2cc3occc3[nH]2)c1C was read as PfM18AAP inh-1 46*, GAA850 FXN act 0, SENP1 FRET inh -1, AHR activator 3, HDAC3 inhib 3, CTSL1 counter-1 0, PfM18AAP inh-2 23 and CTSL1 counter-2 -6.
Screening Cc1ccc(Nc2nc(-c3ccccc3)c(CC(=O)O)s2)cc1 returned PfM18AAP inh-1 11, GAA850 FXN act 5, SENP1 FRET inh -7, AHR activator 30, HDAC3 inhib -5 and CTSL1 counter-1 2.
For Cc1cc(C)c2nc(NNC(=O)c3ccc(S(=O)(=O)N4CCCC(C)C4)cc3)sc2c1 (centres undefined) the results were PfM18AAP inh-1 39*, GAA850 FXN act 0, SENP1 FRET inh 26, AHR activator 23, HDAC3 inhib 8, CTSL1 counter-1 1, PfM18AAP inh-2 -35 and CTSL1 counter-2 5.
`COc1cccc(C(=O)n2cnnc2N)c1OC` gave PfM18AAP inh-1 56*, GAA850 FXN act -1, SENP1 FRET inh 7, AHR activator 2, HDAC3 inhib 5, CTSL1 counter-1 -3, PfM18AAP inh-2 51* and CTSL1 counter-2 -3.
For Cc1cc(C(=O)CSc2ncn[nH]2)c(C)n1-c1cccc(S(=O)(=O)N2CCOCC2)c1 the results were PfM18AAP inh-1 46*, GAA850 FXN act 1, SENP1 FRET inh 0, AHR activator 0, HDAC3 inhib 1, CTSL1 counter-1 0, PfM18AAP inh-2 24 and CTSL1 counter-2 5.
Screening O=C(O)COc1ccc(NC(=O)c2ccc3c(c2)C(=O)N(Cc2ccccc2)C3=O)cc1 returned PfM18AAP inh-1 -9, GAA850 FXN act -2, SENP1 FRET inh 1, AHR activator 0, HDAC3 inhib 3 and CTSL1 counter-1 7.
For Cc1nn(Cc2noc(C(=O)NCc3ccc4c(c3)OCO4)n2)c(C)c1Br the results were PfM18AAP inh-1 -6, GAA850 FXN act 1, SENP1 FRET inh 1, AHR activator 1, HDAC3 inhib -1 and CTSL1 counter-1 1.
`CC(C)c1cc(C(F)(F)F)nc(NNc2nc(C(C)C)cc(C(F)(F)F)n2)n1` gave GAA850 FXN act -3 and SENP1 FRET inh 2.
`CC1(C)Cc2cccc(OC(=O)NC3CCCCC3)c2O1` gave SENP1 FRET inh 3.
For CCc1ccccc1NC(=O)CSc1nc(C)c(C)o1 the results were PfM18AAP inh-1 -9, GAA850 FXN act 1, SENP1 FRET inh 1 and HDAC3 inhib -2.
COc1ccc(OC)c(-c2c3cc(O)c(=O)cc-3oc3cc(O)c(O)cc23)c1 was read as PfM18AAP inh-1 45*, GAA850 FXN act -2, SENP1 FRET inh 12, AHR activator 1, HDAC3 inhib 1, CTSL1 counter-1 -7, PfM18AAP inh-2 26 and CTSL1 counter-2 4.
For Cc1cccc(NC(=O)c2cccc(NC(=O)c3ccccc3)c2)n1 the results were PfM18AAP inh-1 -3, GAA850 FXN act 1, SENP1 FRET inh 0, AHR activator 34, HDAC3 inhib 4 and CTSL1 counter-1 3.
CCN(C(=O)CN1CCN(c2ccc(O)cc2)CC1)c1c(N)n(Cc2ccccc2)c(=O)[nH]c1=O was read as PfM18AAP inh-1 35*, GAA850 FXN act 0, SENP1 FRET inh 2, AHR activator -1, HDAC3 inhib -1, CTSL1 counter-1 2, PfM18AAP inh-2 1 and CTSL1 counter-2 -4.
